Tests used:
D(3) dopamine receptor = D(3) dopamine receptor (Homo sapiens, UniProt P35462); assay: Binding affinity at Dopamine receptor D3 expressed in CHO cells by [125I]iodosulpiride displacement.; format: cell-based
[1] = Compound was evaluated for the rate of clearance in rat upon intravenous administration.; format: ADME, organism-based; details: in vivo
Outline: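 Relative blood clearance measured at steady state. Compound dissolved in 5% (w/v) aqueous glucose with 2% (v/v) DMSO and 10% Encapsin HPB, target concentration 0.2 mg free base/ml. Given to rats as a constant-rate iv infusion over 12 h at a target 1 mg free base/kg/h, n = 3. Serial blood samples taken over the last 2 h to confirm steady state, then terminal exsanguination. Parent compound in blood measured by LC/MS/MS.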

D(2) dopamine receptor [2] = molecular target: T1, D(2) dopamine receptor (Homo sapiens, UniProt P14416); assay: Binding affinity at Dopamine receptor D2 expressed in CHO cells by [125I]iodosulpiride displacement.; format: cell-based
D(2) dopamine receptor [3] = molecular target: T1, D(2) dopamine receptor; assay: Displacement of [125I]iodosulpiride from Dopamine receptor D2 expressed in CHO cells; format: cell-based

D(3) dopamine receptor, sequence (P35462 whole entry): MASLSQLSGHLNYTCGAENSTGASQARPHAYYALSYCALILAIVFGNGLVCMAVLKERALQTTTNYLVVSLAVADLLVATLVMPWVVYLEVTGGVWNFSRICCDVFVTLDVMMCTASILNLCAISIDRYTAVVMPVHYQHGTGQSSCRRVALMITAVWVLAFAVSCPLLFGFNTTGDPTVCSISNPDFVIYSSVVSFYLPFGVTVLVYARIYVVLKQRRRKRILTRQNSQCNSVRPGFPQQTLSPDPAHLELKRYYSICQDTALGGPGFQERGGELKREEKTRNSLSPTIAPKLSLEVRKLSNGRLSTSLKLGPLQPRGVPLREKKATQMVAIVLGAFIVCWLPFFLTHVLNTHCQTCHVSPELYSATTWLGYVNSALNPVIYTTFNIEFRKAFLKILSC
T1 sequence (P14416 whole entry): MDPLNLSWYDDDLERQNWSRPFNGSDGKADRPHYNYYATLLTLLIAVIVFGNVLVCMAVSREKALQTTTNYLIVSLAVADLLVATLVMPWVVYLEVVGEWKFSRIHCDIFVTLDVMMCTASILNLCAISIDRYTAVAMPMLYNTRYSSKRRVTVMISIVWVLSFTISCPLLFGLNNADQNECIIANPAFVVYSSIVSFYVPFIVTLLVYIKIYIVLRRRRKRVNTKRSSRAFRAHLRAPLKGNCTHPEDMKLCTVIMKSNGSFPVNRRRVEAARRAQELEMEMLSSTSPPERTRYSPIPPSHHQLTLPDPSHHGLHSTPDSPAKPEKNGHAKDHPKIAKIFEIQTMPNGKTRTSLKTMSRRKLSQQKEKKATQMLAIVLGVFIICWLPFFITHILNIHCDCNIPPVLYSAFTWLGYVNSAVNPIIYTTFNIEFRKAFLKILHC

Ki (D(3) dopamine receptor) [nM]	clearance [1] [mL/min/kg]	Ki (D(2) dopamine receptor [2]) [nM]	Ki (D(2) dopamine receptor [3]) [nM]	SMILES
10	61	316	–	CS(=O)(=O)Oc1cccc2c1CC[C@@H]1[C@@H]2CCCN1CCCCNC(=O)c1ccc(-c2ccccc2)cc1 [listing 1 of 2 here]
251	–	398	–	CS(=O)(=O)Oc1cccc2c1CC[C@H]1[C@@H]2CCCN1CCCCNC(=O)c1ccc(-c2ccccc2)cc1
6.31	–	251	–	CS(=O)(=O)Oc1cccc2c1CC[C@H]1[C@H]2CCCN1CCCCNC(=O)c1ccc(-c2ccccc2)cc1
2	–	63.1	–	O=C(NCCCCN1CC[C@H]2c3cccc(O)c3CC[C@@H]21)c1ccc(-c2ccccc2)cc1
1260	–	1260	–	CS(=O)(=O)Oc1cccc2c1CC[C@@H]1[C@@H]2CCCN1CCCCNC(=O)c1ccc(-c2ccccc2)cc1 [listing 2 of 2 here]
50.1	–	1000	–	CS(=O)(=O)Oc1ccc2c(c1)CC[C@H]1[C@H]2CCN1CCCCNC(=O)c1ccc(-c2ccccc2)cc1
–	96	–	–	CCCN(CCCCNC(=O)c1ccc(-c2ccccc2)cc1)C1CCc2c(Cl)cccc2C1 (stereo not drawn)
15.8	46	501	–	O=C(NCCCCN1CCC[C@@H]2c3ccccc3CC[C@H]21)c1ccc(-c2ccccc2)cc1
7.94	–	501	–	O=C(NCCCCN1CCC[C@H]2c3ccc(O)cc3CC[C@@H]21)c1ccc(-c2ccccc2)cc1
50.1	59	501	–	O=C(NCCCCN1CC[C@@H]2c3ccccc3CC[C@@H]21)c1ccc(-c2ccccc2)cc1
15.8	–	631	–	COc1cccc2c1CC[C@H]1[C@H]2CCN1CCCCNC(=O)c1ccc(-c2ccccc2)cc1
794	–	794	–	COc1cccc2c1CC[C@@H]1[C@@H]2CCCN1CCCCNC(=O)c1ccc(-c2ccccc2)cc1
200	–	2000	–	CS(=O)(=O)Oc1ccc2c(c1)CC[C@H]1[C@H]2CCCN1CCCCNC(=O)c1ccc(-c2ccccc2)cc1
251	–	–	794	O=C(NCCCCN1CCC[C@@H]2c3ccccc3CC[C@@H]21)c1ccc(-c2ccccc2)cc1
12.6	–	316	–	O=C(NCCCCN1CC[C@H]2c3ccc(O)cc3CC[C@@H]21)c1ccc(-c2ccccc2)cc1
15.8	–	501	–	O=C(NCCCCN1CC[C@H]2c3ccccc3CC[C@@H]21)c1ccc(-c2ccccc2)cc1
5.01	–	316	–	CS(=O)(=O)Oc1cccc2c1CC[C@H]1[C@H]2CCN1CCCCNC(=O)c1ccc(-c2ccccc2)cc1
7.94	–	501	–	COc1cccc2c1CC[C@H]1[C@H]2CCCN1CCCCNC(=O)c1ccc(-c2ccccc2)cc1 (single isomer, unassigned)
